According to ChEMBL document CHEMBL5661986, “Discovery of the SMYD3 Inhibitor BAY-6035 Using Thermal Shift Assay (TSA)-Based High-Throughput Screening” (SLAS Discov, 2021):
Converted amounts (≈) assume the structure as drawn. The source made the active and inactive calls. No cut-off for these calls is given here.

Legend:
[1] = Lipophilicity, log D of the compound at pH 7.5; format: physicochemical; conditions: buffer
[2] = biological target: T1, Histone-lysine N-methyltransferase SMYD3 (Homo sapiens) (UniProt Q9H7B4); conditions: dose 120.0 µM
T1 sequence (whole entry): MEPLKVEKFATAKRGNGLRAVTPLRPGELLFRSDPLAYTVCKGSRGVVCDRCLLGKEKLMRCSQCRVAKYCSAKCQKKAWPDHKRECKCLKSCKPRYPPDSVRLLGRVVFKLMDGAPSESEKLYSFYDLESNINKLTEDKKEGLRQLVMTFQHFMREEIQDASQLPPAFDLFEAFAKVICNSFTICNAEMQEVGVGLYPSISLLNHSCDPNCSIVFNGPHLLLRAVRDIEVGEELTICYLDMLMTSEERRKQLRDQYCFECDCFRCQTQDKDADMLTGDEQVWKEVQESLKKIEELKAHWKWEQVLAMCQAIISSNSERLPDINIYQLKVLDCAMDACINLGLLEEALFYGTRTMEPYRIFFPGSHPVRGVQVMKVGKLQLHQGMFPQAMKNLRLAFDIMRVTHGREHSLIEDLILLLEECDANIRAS

[3] = biological target: T2, Histone-lysine N-methyltransferase SMYD3 (Homo sapiens, UniProt Q9H7B4); assay: Binding affinity to recombinant human SMYD3 expressed in Escherichia coli assessed as catalytic inhibition using DYDNPIFEKFGKGGTYPRRYHVSYHGK-Biotin as substrate by scintillation proximity assay
T2 sequence (Q9H7B4 whole entry): T1 sequence (whole entry)

[4] = biological target: T1, Histone-lysine N-methyltransferase SMYD3 (Homo sapiens); assay: Binding affinity to recombinant human SMYD3 expressed in Escherichia coli assessed as change in melting temperature at 10 to 200 uM by SYPRO Orange staining based thermal shift assay; conditions: dose 10-200 µM
Procedure, shortened: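 Full-length untagged SMYD3 (aa 1–428, E. coli, His tag removed by TEV) at 1.5–2.0 µM with 5x SYPRO Orange in 20 mM Tris pH 7.0, 150 mM NaCl, 1.0 mM DTT; compound titration 10–200 µM; 4% DMSO control; melting scanned 25–80 °C at 0.1 °C/s; Tm shift read.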

[5] = biological target: N-lysine methyltransferase SMYD2 (Homo sapiens) (UniProt Q9NRG4); assay: Binding affinity to recombinant human SMYD2 expressed in Sf9 insect cells assessed as change in melting temperature at 120 uM by SYPRO Orange staining based thermal shift assay
N-lysine methyltransferase SMYD2 (Homo sapiens), sequence (Q9NRG4 whole entry, the tested form may be a part): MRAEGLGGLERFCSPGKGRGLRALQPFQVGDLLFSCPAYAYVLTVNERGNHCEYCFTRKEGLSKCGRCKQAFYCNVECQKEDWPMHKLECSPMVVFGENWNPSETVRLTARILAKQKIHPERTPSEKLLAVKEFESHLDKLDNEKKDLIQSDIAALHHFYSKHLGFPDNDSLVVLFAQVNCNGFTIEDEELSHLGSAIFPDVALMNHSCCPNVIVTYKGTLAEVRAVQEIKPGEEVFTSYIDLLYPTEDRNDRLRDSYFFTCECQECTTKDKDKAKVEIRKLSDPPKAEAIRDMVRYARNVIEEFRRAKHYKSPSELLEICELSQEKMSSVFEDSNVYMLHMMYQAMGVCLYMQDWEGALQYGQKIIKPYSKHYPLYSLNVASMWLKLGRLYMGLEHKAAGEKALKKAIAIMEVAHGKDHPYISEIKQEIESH
Procedure, shortened: (§1)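 SMYD1 (aa 2–490) or SMYD2 (aa 2–433), His-tagged from Sf9, Ni-NTA then gel filtration; melt at 1.4 µM protein, 8x SYPRO Orange in 20 mM Tris pH 8.0, 100 mM NaCl, 8.5% glycerol, 1.0 mM DTT; scan 25–80 °C at 0.1 °C/s; 4% DMSO control.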

[6] = biological target: T3, Histone-lysine N-methyltransferase SMYD1 (Homo sapiens) (UniProt Q8NB12); assay: Binding affinity to recombinant human SMYD1 expressed in Sf9 insect cells assessed as change in melting temperature at 120 uM by SYPRO Orange staining based thermal shift assay; procedure, shortened: as §1
T3 sequence (whole entry): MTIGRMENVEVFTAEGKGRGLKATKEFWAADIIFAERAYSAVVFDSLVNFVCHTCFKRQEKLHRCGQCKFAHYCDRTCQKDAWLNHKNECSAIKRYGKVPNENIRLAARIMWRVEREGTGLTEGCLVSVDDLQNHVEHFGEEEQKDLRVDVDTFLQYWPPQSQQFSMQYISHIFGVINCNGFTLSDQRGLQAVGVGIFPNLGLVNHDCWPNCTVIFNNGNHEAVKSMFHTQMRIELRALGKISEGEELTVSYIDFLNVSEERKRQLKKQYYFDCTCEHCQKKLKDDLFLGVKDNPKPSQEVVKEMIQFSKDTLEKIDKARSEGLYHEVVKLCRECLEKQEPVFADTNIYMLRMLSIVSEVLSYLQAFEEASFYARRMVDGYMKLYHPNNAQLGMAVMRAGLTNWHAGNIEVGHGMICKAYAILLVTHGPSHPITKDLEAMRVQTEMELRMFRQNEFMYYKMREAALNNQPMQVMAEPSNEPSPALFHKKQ

[7] = Kinetic solubility of the compound at pH 6.5; format: physicochemical; conditions: buffer, read-out: Kinetic_solubility
[8] = Dissociation constant, pKa of compound; format: physicochemical
[9] = tested on: Histone-lysine N-methyltransferase SMYD3 (Homo sapiens), Q9H7B4 [UNDEFINED MUTATION]; assay: Inhibition of SMYD3 catalytic inactive mutant co-expressed with HA-tagged MAP3K2 transfected in human HeLa cells assessed as reduction of MAP3K2-K260me3 level upto 10 uM incubated for 20 hrs by Western blotting analysis; format: cell-based
Procedure, shortened: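 After 4 h, compound or DMSO for 20 h. Lysates immunoblotted for MAP3K2-K260me3 (in-house antibody), HA, SMYD3 and MAP3K2 with infrared secondaries. K260me3 signal normalized to HA; three technical replicates, mean ± SEM, nonlinear fit.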

Row | Structure (SMILES) | logD [1] | deltaTm [2] | IC50 [3] | deltaTm [4] | deltaTm [5] | deltaTm [6] | solubility kinetic [7] | pKa [8] | inhibition [9]
1 | C[C@H]1CC(=O)Nc2cc(C(=O)NCCC3CC3)ccc2N1C(=O)N1CCN(CC(F)(F)F)CC1 | 2.2 | 5.26 K | 1.51 µM | – | – | – | – | – | –
2 | CCCCCNC(=O)c1ccc2c(c1)NC(=O)CC(C)N2C(=O)C1CCCC1 (configuration not stated) | – | – | 27 µM | 0 K | 0.1 K | -0.1 K | – | – | –
3 | C[C@H]1CC(=O)Nc2cc(C(=O)NCCC3CC3)ccc2N1C(=O)N1CCC(F)(F)CC1 | 2.1 | 5.6 K | 2.33 µM | – | – | – | 231 µg/mL (≈ 531 µM) | – | –
4 | CCCNC(=O)c1ccc2c(c1)NC(=O)CC(C)N2C(=O)c1cccs1 (configuration not stated) | – | – | 18 µM | 0.2 K | 0 K | -0.2 K | – | – | –
5 | CC1CC(=O)Nc2cc(C(=O)NCCC3CC3)ccc2N1C(=O)c1ccccc1 (racemic) | 2.1 | 3.9 K | 1.97 µM | – | – | – | 95.5 µg/mL (≈ 244 µM) | – | –
6 | CCCCCNC(=O)c1ccc2c(c1)NC(=O)CC(C)N2C(=O)c1ccccc1F (configuration not stated) | – | – | 24 µM | 0.2 K | 0.2 K | -0.2 K | – | – | –
7 | C[C@H]1CC(=O)Nc2cc(C(=O)NCCC3CC3)ccc2N1C(=O)N1CCC(NCC(F)(F)F)CC1 | 2.2 | 5.63 K | 1.03 µM | – | – | – | 312 µg/mL (≈ 631 µM) | – | –
8 | C[C@H]1CC(=O)Nc2cc(C(=O)NCCC3CC3)ccc2N1C(=O)N1CCC(N)CC1 | 1.4 | – | – | – | – | – | 318 µg/mL (≈ 768 µM) | – | –
9 | C[C@@H]1CC(=O)Nc2cc(C(=O)NCCC3CC3)ccc2N1C(=O)N1CC2CC2C1 (some centres not stated) | – | 5.15 K | 2.53 µM | – | – | – | – | – | –
10 | C[C@H]1CC(=O)Nc2cc(C(=O)N(C)CCC3CC3)ccc2N1C(=O)N1CC2CC2C1 (some centres not stated) | – | 3.9 K | 2.64 µM | – | – | – | – | – | –
11 | CC1CC(=O)Nc2cc(C(=O)NCCC3CCC3)ccc2N1C(=O)c1ccccc1 (racemic) | 2.4 | 4.77 K | 1.85 µM | – | – | – | 87.5 µg/mL (≈ 216 µM) | – | –
12 | C[C@H]1CC(=O)Nc2cc(C(=O)NCCC3CC3)ccc2N1C(=O)N1CCNCC1 | 1.4 | 7.42 K | 0.252 µM | – | – | – | 374 µg/mL (≈ 936 µM) | – | –
13 | CCN1CCN(C(=O)N2c3ccc(C(=O)NCCC4CC4)cc3NC(=O)C[C@@H]2C)CC1 | 1.7 | 7.34 K | 0.459 µM | – | – | – | > 428 µg/mL | – | –
14 | CCCCNC(=O)c1ccc2c(c1)NC(=O)CC(C)N2C(=O)c1ccccc1F (configuration not stated) | – | 2.4 K | 12 µM | 0.7 K | 0 K | 0 K | – | – | –
15 | C[C@@H]1CC(=O)Nc2cc(C(=O)NCCC3CC3)ccc2N1C(=O)N1CCC(N)CC1 | 1.4 | – | – | – | – | – | 320 µg/mL (≈ 775 µM) | – | –
16 | C[C@H]1CC(=O)Nc2cc(C(=O)NCCC3CC3)ccc2N1C(=O)N1CCN(CCO)CC1 | 1.5 | 5.63 K | 1.08 µM | – | – | – | 254 µg/mL (≈ 573 µM) | – | –
17 | C[C@H]1CC(=O)Nc2cc(C(=O)NCCC3CC3)ccc2N1C(=O)N1CC[C@H](N)C1.Cl | 1.4 | 7.56 K | 0.259 µM | – | – | – | 294 µg/mL | – | –
18 | C[C@H]1CC(=O)Nc2cc(C(=O)NCCC3CC3)ccc2N1C(=O)N1CCC(F)(F)C1 | 2 | 6.16 K | 0.763 µM | – | – | – | 294 µg/mL (≈ 700 µM) | – | –
19 | C[C@H]1CC(=O)Nc2cc(C(=O)NCCC3CC3)ccc2N1C(=O)NC1CCNCC1 | 1.3 | 6.77 K | 0.396 µM | – | – | – | 252 µg/mL (≈ 609 µM) | – | –
20 | C[C@H]1CC(=O)Nc2cc(C(=O)NCCC3CC3)ccc2N1C(=O)N(C)C1CCN(CC(F)(F)F)CC1 | 2.4 | 3.34 K | 5.56 µM | – | – | – | 345 µg/mL (≈ 677 µM) | – | –
21 | CCCCCNC(=O)c1ccc2c(c1)NC(=O)CC(C)N2C(=O)c1ccc(C)cc1 (configuration not stated) | – | – | 22 µM | 0.2 K | 0.2 K | 0.2 K | – | – | –
22 | CCCCNC(=O)c1ccc2c(c1)NC(=O)CC(C)N2C(=O)c1cccc(F)c1 (configuration not stated) | – | – | – | 0 K | 0.2 K | 0 K | – | – | –
23 | C[C@H]1CC(=O)Nc2cc(C(=O)NCCC3CC3)ccc2N1C(=O)N(C)C1CCNCC1 | 1.3 | 6.1 K | 0.493 µM | – | – | – | 257 µg/mL (≈ 602 µM) | – | –
24 | C[C@H]1CC(=O)Nc2cc(C(=O)NCCC3CC3)ccc2N1C(=O)N1CC[C@@H](N)C1.Cl | 1.4 | 5.91 K | 0.832 µM | – | – | – | 330 µg/mL | – | –
25 | CCCCNC(=O)c1ccc2c(c1)NC(=O)CC(C)N2C(=O)CCC1CCCC1 (configuration not stated) | – | – | 18 µM | 0.4 K | 0.2 K | -0.2 K | – | – | –
26 | C[C@H]1CC(=O)Nc2cc(C(=O)NCCC3CC3)ccc2N1C(=O)N1CCCNCC1 | 1.4 | 8.46 K | 0.0542 µM | – | – | – | > 414 µg/mL | 8.8 | –
27 | CCN1CCC(N(C)C(=O)N2c3ccc(C(=O)NCCC4CC4)cc3NC(=O)C[C@@H]2C)CC1 | 1.5 | 8.2 K | 0.177 µM | – | – | – | > 456 µg/mL | – | –
28 | C[C@@H]1CC(=O)Nc2cc(C(=O)N(C)CCC3CC3)ccc2N1C(=O)N1CC2CC2C1 (some centres not stated) | – | – | > 100 µM | – | – | – | – | – | inactive
